Measurements from different studies.
Lines come from different studies, so protocols differ.
Target: Leukocyte tyrosine kinase receptor (LTK, Homo sapiens, UniProt P29376)

The remaining binding of `Cc1cc(-n2nc(Cc3cc(F)cc(C(F)(F)F)c3)nc2C)ccc1C(N)=O` is reported as 100% (cell-free assay, competition with immobilised ligand; 1 µM).
`Cc1cnc(Nc2ccc(C(=O)N3CCC(N4CCCC4)CC3)cc2)nc1-c1cc2ccccc2s1` gave a remaining binding of 85% (binding, competition with immobilised ligand; 1 µM).
With `N[C@@H]1CCN(c2nccc(-c3cnn4ncccc34)n2)C1` the remaining binding was 100% (binding; 1 µM).
With `C=CC(=O)N1CCC(C(=O)NCC(=O)N2CCN(c3nc(-c4cnc(N)nc4C(F)F)nc(N4CCOCC4)n3)CC2)CC1` the remaining binding was 100% (binding, competition with immobilised ligand; 1 µM).
`O=C(NCCCN1CCOCC1)c1ccc(Nc2ncc(Cl)c(-c3ccc(Cl)s3)n2)cc1` has a remaining binding of 100% (binding, competition with immobilised ligand; 1 µM).
With `F[C@@H]1CCN(c2nccc(-c3cnn4ncccc34)n2)C1` the remaining binding was 92% (binding; 1 µM).
`O=C(c1ccc(Nc2ncc(Cl)c(-c3ccc(Cl)s3)n2)cc1)N1CCC(N2CCCC2)CC1` has a remaining binding of 90% (binding, competition with immobilised ligand; 1 µM).
For `CN(C)c1nccc(-c2cnn3ncccc23)n1`, the remaining binding was 92% (binding; 1 µM).
`CC(C)CC(=O)N1CCc2nc(-c3ccc(Br)cc3)nc(N(C)Cc3ccccc3)c2C1` gave a remaining binding of 91% (cell-free assay, competition with immobilised ligand; 0.1 µM).
`CN(CCCC(F)(F)F)c1nccc(-c2cnn3ncccc23)n1` has a remaining binding of 96% (binding; 1 µM).
With `COc1cnc(Nc2cccc(S(N)(=O)=O)c2)nc1N1CCN(c2ccccc2)CC1` the remaining binding was 100% (binding, competition with immobilised ligand; 1 µM).
The remaining binding of `Nc1ncc2c(n1)-c1c([nH]c3ccc(C#CC4CC4)cc13)CCCC2` is reported as 100% (binding, competition with immobilised ligand; 1 µM).
The remaining binding of `O=C(NS(=O)(=O)c1ccc(NCC2CCOCC2)c([N+](=O)[O-])c1)c1ccc(N2CCN(Cc3ccc(C(F)(F)F)cc3-c3ccc(Cl)cc3)CC2)cc1Oc1cnc2[nH]ccc2c1` is reported as 100% (cell-free assay, competition with immobilised ligand; 1 µM).
`C[C@H]1CCN(c2nccc(-c3cnn4ncccc34)n2)C1` has a remaining binding of 91% (binding; 1 µM).
`CSc1cccnc1N1CCN(Cc2nc3ccccc3[nH]2)CC1` has a remaining binding of 89% (cell-free assay, competition with immobilised ligand; 1 µM).
`COc1cnc(Nc2cccc(S(N)(=O)=O)c2)nc1N1CCN(c2ccccc2)C(=O)C1` has a remaining binding of 91% (binding, competition with immobilised ligand; 1 µM).
`COc1ccc2c(c1)O[C@H](c1ccc(OC)c(OC)c1)C[C@@H]2NC(=O)C1(c2ccc3c(c2)OC(F)(F)O3)CC1` has a remaining binding of 100% (cell-free assay, competition with immobilised ligand; 1 µM).
`c1cncc(-c2cccc(Nc3nccc(NC4CCCCC4)n3)c2)c1` has a remaining binding of 68% (binding, competition with immobilised ligand; 10 µM).
With `COc1ccc2cc(OCC3(C(=O)O)CN(C(=O)c4ccc(F)cc4)C3)ccc2c1` the remaining binding was 100% (cell-free assay, competition with immobilised ligand; 1 µM).
For `O=C(NCC1CCOCC1)c1n[nH]cc1NC(=O)c1c(F)cccc1F`, the remaining binding was 100% (binding, competition with immobilised ligand; 1 µM).
The remaining binding of `c1cnn2ncc(-c3ccnc(N4CCC45COC5)n3)c2c1` is reported as 98% (binding; 1 µM).
With `CS(=O)(=O)N1CCCC(NC(=O)[C@H](CCC2CCCCC2)NC(=O)c2ccc(CNc3ncnc4c3nnn4-c3ccccc3)cc2)C1` (stereo partly shown) the remaining binding was 100% (cell-free assay, competition with immobilised ligand; 0.1 µM).
